RGS4 act: RGS4 potentiation or activation; B-score at 10 µM; 0.92% of 310,000 active; HEK293 M3R/inducible RGS4, carbachol calcium flux Fluo4; hits give low values;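 active means B-score of the integrated calcium signal more than 4 SD below the library mean, with starting fluorescence not abnormally high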;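 further: negative B-score means reduced calcium response which marks RGS4 activation or potentiation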
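Material: Inducible-RGS4 HEK293 cells carrying M3 receptor; also added: carbachol at ECmax as muscarinic agonist stimulus; incubation: compound preincubation 20 min at room temperature before agonist; signal: Fluo4-AM (2 µM) calcium-flux fluorescence, kinetic read; measure: integrated calcium ratio converted to B score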
MrgX1 ag: human MrgX1 receptor agonism, primary screen | B-score at 10 µM | 0.44% of 310,000 active | MrgX1-HEK293 cells, Fluo-4 calcium fluorescence, agonist mode; hits give high values | AID 588627;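 active means calcium response B-score plate-corrected fluorescence ratio at least 3 library SD, with starting fluorescence B-score inside 5 SD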
Target sequence (Q96LB2 whole entry, looked up): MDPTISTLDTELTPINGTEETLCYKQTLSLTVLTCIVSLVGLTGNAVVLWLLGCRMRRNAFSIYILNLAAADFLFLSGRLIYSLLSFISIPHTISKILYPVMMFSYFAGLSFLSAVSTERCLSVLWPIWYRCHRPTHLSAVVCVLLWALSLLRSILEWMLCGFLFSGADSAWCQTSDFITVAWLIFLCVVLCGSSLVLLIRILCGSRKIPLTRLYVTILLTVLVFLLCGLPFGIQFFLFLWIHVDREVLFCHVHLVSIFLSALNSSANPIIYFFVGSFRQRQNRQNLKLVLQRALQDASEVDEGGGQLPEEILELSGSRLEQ
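Assay system: MrgX1-expressing HEK293 cells / Amount: fifteen thousand cells per well / Doses: test compound in the initial addition of three / Timing: cells plated overnight, dye loaded 0.5 h 37 °C, 0.5 h room temperature / Technique: kinetic calcium dye fluorescence, Fluo-4 NW / Control set: positive and negative controls per plate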
MrgX1 antag: blocks BAM8-22 activation of human MrgX1 receptor | Q96LB2 | MRGX1-HEK293 calcium flux, Fluo-4, BAM8-22 antagonism; hits give low values | B-score at 10 µM | 1.3% of 310,000 active | AID 588676;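 active means calcium-response B-score plate-corrected more than 3 library SD below zero, starting fluorescence within 5 deviations, no agonist response on first addition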;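 further: peak minus trough fluorescence over baseline after final BAM8-22 challenge near maximal dose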
MrgX1 PAM: allosterically activates human MrgX1 receptor signaling; Q96LB2; MrgX1-HEK293, Fluo-4 calcium flux, FDSS; hits give high values; B-score at 10 µM; 0.63% of 310,000 active;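 active means plate-corrected calcium response at least 3 library SD above typical, normal starting fluorescence, not activating the receptor alone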;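 further: compound read alongside a low EC10 to EC30 dose of BAM8-22 agonist; peak minus trough fluorescence over baseline measured at the second addition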
RGS4 block: inhibitors of human RGS4. B-score at 10 µM. HEK293 M3R/RGS4 inducible, Fluo-4 calcium flux; hits give high values; triggered by carbachol at its EC20. P49798. 0.45% of 310,000 active;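 active means B-score, a plate-corrected calcium signal, over three deviations above library mean, with baseline fluorescence within five deviations of library mean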;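 further: RGS4 expression induced by doxycycline in cells with stable M3 receptor; B-score is computed from the integrated fluorescence ratio over baseline after carbachol; higher B-score means a larger calcium signal and so more RGS4 inhibition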
Target sequence (P49798 whole entry, looked up): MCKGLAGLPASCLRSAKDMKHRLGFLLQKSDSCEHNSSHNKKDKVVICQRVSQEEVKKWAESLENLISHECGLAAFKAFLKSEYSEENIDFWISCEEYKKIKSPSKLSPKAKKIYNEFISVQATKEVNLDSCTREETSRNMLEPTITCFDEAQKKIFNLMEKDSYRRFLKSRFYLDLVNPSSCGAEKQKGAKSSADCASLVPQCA
RGS4 block valid: validation of RGS4 inhibitors | shares compounds with RGS4 block | HEK293 M3R/RGS4, carbachol calcium Fluo-4 fluorescence; carbachol added at its EC20; 0 = buffer wells, 100 = carbachol control | calcium response, % at 10 µM | 65% of 1,700 active;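 active means duplicate-averaged calcium response above the buffer-only control mean plus 5 SD of those controls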;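 further: integrated fluorescence ratio F max minus min over baseline F0; higher response in RGS4-induced cells means RGS4 inhibition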
M3R Ca ctr: non-induced cell nonspecific activity of RGS4 inhibitors; shares compounds with RGS4 block; HEK293 M3R non-induced, carbachol calcium Fluo-4; submaximal (EC20) carbachol stimulus; buffer wells 0%, carbachol control wells 100%; activity (percent), % at 10 µM; 20% of 1,900 active; AID 493000; call rule not given here;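 further: RGS4 induction absent so cells express M3R without RGS4; higher means more calcium signal and flags a non-specific hit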
RGS4 inh ctr2: second RGS4 inhibitor counter-screen in uninduced cells lacking carbachol; shares compounds with RGS4 block; HEK293 M3R/RGS4 non-induced, Fluo-4 calcium, no carbachol; normalised: buffer wells 0%, carbachol wells 100%; calcium response (agonist-mode artifact), % at 10 µM; 22% of 1,900 active;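 active means duplicate-averaged calcium rise in uninduced cells above buffer wells' mean plus 5 SD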
Of the large screens only hits and unclear results are named; the others gave an inactive call (follow-up assays come after a bar, where shown). Rows were chosen to be rich in hits. Some 3.5% of all compounds tested hit in one or more screens of this group.

CSc1cccc(NC(=O)CSc2nc3ccccc3o2)c1	none
COc1ccc(-c2nn(-c3ccccc3)cc2/C=C(\CC(=O)O)c2nc3ccccc3s2)cc1OC	RGS4 block 6.2 | RGS4 block valid 7.5% | M3R Ca ctr inactive | RGS4 inh ctr2 inactive
CC1C/C(=C/c2ccccn2)C(=O)/C(=C/c2ccccn2)C1 (stereo not drawn)	RGS4 block 10 | RGS4 block valid 36% | M3R Ca ctr inactive | RGS4 inh ctr2 13%
O=C(C1=C(O)/C(=C/c2ccc(O)cc2)CCC1)C(F)(F)F	RGS4 block 5.2 | RGS4 block valid inactive | M3R Ca ctr inactive | RGS4 inh ctr2 inactive
Cc1ccc(-c2[nH]nc(N)c2N=Nc2ccccc2C)cc1	RGS4 block 10 | RGS4 block valid inactive | M3R Ca ctr inactive | RGS4 inh ctr2 inactive
CNc1nc2c(N)ncnc2n1[C@H]1O[C@@H](CO)[C@H](O)[C@@H]1O	RGS4 block 6.8 | RGS4 block valid 13% | M3R Ca ctr 36% | RGS4 inh ctr2 inactive
CCN(C(=O)Cc1c(C(=O)O)n(C)c2ccccc12)c1cccc(C)c1	none | RGS4 block valid inactive | M3R Ca ctr inactive | RGS4 inh ctr2 inactive
COc1ccc(/C=C(\NC(=O)c2ccccc2)C(=O)NCc2cccnc2)cc1	none | RGS4 block valid inactive | M3R Ca ctr inactive | RGS4 inh ctr2 inactive
COc1cc(NC(=O)CN2C(=O)COc3ccc(S(=O)(=O)N4CCCC4)cc32)cc(OC)c1	none
COc1ccc(CC(=O)Nc2ccccc2-c2ccccc2)cc1OC	none
CCOCCCNC(=O)/C(C#N)=C/c1ccc(Cl)c([N+](=O)[O-])c1	RGS4 block 11 | RGS4 block valid 34% | M3R Ca ctr inactive | RGS4 inh ctr2 inactive
O=C(Nc1ccccc1)N1CCC(c2ccccc2)C1 (stereo not drawn)	none
O=C(COC(=O)c1cccc(S(=O)(=O)N2CCOCC2)c1)NCCc1ccccc1	none
CCn1c2ccccc2c2cc(/C=N/NC(=O)c3ccccc3)ccc21	none | RGS4 block valid inactive | M3R Ca ctr inactive | RGS4 inh ctr2 inactive
Cc1cc(C)c2nc(NNC(=O)c3ccc(S(=O)(=O)N4CC(C)CC(C)C4)cc3)sc2c1 (stereo not drawn)	none | M3R Ca ctr inactive | RGS4 inh ctr2 inactive
Cc1c(/C=N/NC(=O)CNc2ccccc2)c2ccccn2c1C(=O)c1ccccc1	none | RGS4 block valid inactive | M3R Ca ctr inactive | RGS4 inh ctr2 16%
O=C(O)COc1ccc(/C=N/n2c(COc3ccccc3)nc3ccccc3c2=O)cc1	none
COc1cc(/C=C(/C(=O)O)c2ccc(-c3ccccc3)cc2)cc(OC)c1OC	none
Cc1nn(CC(=O)Nc2c(F)c(F)cc(F)c2F)c(=O)c2cccn12	none
CC(C)(C)c1ccc(-n2ncc3c2CCCC3NC(=O)CCN2CCCCC2=O)cc1 (stereo not drawn)	none
O=C(NCc1nnc2c(C(F)(F)F)cc(Cl)cn12)c1ccc2c(c1)OCO2	none
COc1cccc(NC(=O)CN(C)C(=O)c2cc(-c3ccccc3)nc3ccccc23)c1	none
Cn1cnc2c1c(=O)n(Cc1ccc(Cl)cc1Cl)c(=O)n2C	none
CCOc1ccc(NC(=O)CCC(=O)NNS(=O)(=O)c2ccccc2[N+](=O)[O-])cc1	none
Cc1cc(Nc2ccccc2)nc(-c2ccccc2O)n1	none
c1ccc(Nc2nc(N3CCCC3)nc(N3CCOCC3)n2)cc1	none | RGS4 block valid inactive | M3R Ca ctr inactive | RGS4 inh ctr2 inactive
CN1CCN(S(=O)(=O)c2cccc(C(=O)Nc3nc(-c4ccccc4)cs3)c2)CC1	none
O=C1/C(=C\c2ccccn2)SC(=S)N1c1ccc(S(=O)(=O)Nc2nccs2)cc1	RGS4 block 5.9 | RGS4 block valid 20% | M3R Ca ctr inactive | RGS4 inh ctr2 inactive
COc1ccc(C(=O)/C=C/c2ccsc2)cc1CSCC(=O)O	RGS4 block 5 | RGS4 block valid 10% | M3R Ca ctr inactive | RGS4 inh ctr2 inactive
COC(=O)c1cc(=O)n(-c2ccc(F)cc2)c(=Nc2ccc(F)cc2)s1	RGS4 block 13 | RGS4 block valid 30% | M3R Ca ctr 54% | RGS4 inh ctr2 inactive
O=C(Nc1nc(-c2cccs2)c(-c2ccccc2)s1)c1ccco1	RGS4 block 14 | RGS4 block valid 43% | M3R Ca ctr 52% | RGS4 inh ctr2 inactive
COc1ccc(C2C3=C(CCCC3=O)NC3=C2C(=O)c2ccccc23)cc1 (stereo not drawn)	RGS4 block 11 | RGS4 block valid inactive | M3R Ca ctr inactive | RGS4 inh ctr2 inactive
COc1ccc(NC(C)=O)cc1CNC(=O)COc1ccccc1C(=O)Nc1cccc(C)c1C	none
COc1cc(/C=C2\SC(=S)N(NC(=O)c3ccc(O)cc3)C2=O)ccc1O	none
COc1ccc(C(=O)N2CCOC2CNC(=O)C(=O)NCCc2ccc(OC)c(OC)c2)cc1 (stereo not drawn)	none
COC(=O)c1ccc(COc2ccccc2/C=C(\C#N)C(=O)Nc2ccc(C)cc2)cc1	none | RGS4 block valid inactive | M3R Ca ctr inactive | RGS4 inh ctr2 inactive
O=c1nc(N2CCCC2)nc(Nc2ccccc2)[nH]1	none | RGS4 block valid inactive | M3R Ca ctr inactive | RGS4 inh ctr2 inactive
Cc1cc(C)nc(N/N=C/C2=C(O)CC(c3ccccc3)CC2=O)n1 (stereo not drawn)	none
CCC(=O)Nc1nonc1-c1nc2ccccc2n1Cc1ccccc1	none
Cc1ccc(O)c(-c2cc(-c3ccccc3[N+](=O)[O-])[nH]n2)c1	RGS4 block 8.6 | RGS4 block valid 12% | M3R Ca ctr inactive | RGS4 inh ctr2 18%
CCC(C)Nc1nc2c(c(=O)[nH]c(=O)n2C)n1CCC(C)C (stereo not drawn)	none | RGS4 block valid inactive | M3R Ca ctr inactive | RGS4 inh ctr2 inactive

High-throughput results from PubChem.
